{"source": "ChEMBL document CHEMBL4354843", "about": "“Structure-Based Design of a Potent and Selective Covalent Inhibitor for SRC Kinase That Targets a P-Loop Cysteine” (J Med Chem, 2020)", "key": {"[1]": {"molecular_target": "Mitogen-activated protein kinase kinase kinase 6 (Homo sapiens) (UniProt O95382)", "assay": "Binding affinity to wild-type human partial length ASK2 (M278 to R972 residues) expressed in mammalian expression system assessed as residual binding level at 1 uM by Kinomescan method relative to control", "summary_of_the_method": "(§1)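 KinomeScan, an active site-directed competition binding panel of 468 kinases. The test compound was at 1 μM. The readout is remaining kinase binding as a percentage of the DMSO control. Scores above 35% were treated as weak binding and not listed.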"}, "[2]": {"molecular_target": "Cytoplasmic tyrosine-protein kinase BMX (Homo sapiens) (UniProt P51813)", "sequence (P51813 whole entry, the tested form may be a part)": "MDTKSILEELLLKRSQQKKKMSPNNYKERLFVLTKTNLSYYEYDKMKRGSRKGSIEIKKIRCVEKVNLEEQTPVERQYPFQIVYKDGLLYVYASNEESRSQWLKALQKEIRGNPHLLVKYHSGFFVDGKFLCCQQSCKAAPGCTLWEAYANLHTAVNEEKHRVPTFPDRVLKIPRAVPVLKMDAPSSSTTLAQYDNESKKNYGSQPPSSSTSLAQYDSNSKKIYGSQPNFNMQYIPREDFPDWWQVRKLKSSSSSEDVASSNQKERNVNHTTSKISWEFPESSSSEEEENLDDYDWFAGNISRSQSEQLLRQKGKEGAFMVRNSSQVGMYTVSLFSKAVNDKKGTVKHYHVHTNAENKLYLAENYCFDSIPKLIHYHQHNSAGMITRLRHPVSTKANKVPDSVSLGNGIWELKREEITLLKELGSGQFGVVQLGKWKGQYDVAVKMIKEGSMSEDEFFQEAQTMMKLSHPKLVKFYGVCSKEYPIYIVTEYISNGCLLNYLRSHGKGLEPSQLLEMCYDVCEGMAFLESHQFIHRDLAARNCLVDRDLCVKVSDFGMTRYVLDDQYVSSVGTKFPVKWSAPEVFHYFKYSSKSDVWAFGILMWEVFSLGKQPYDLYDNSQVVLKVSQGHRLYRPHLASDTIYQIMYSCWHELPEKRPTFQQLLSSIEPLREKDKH", "assay": "Binding affinity to wild-type human full length BMX (M1 to H675 residues) expressed in bacterial expression system assessed as residual binding level at 1 uM by Kinomescan method relative to control", "summary_of_the_method": "as §1"}, "[3]": {"molecular_target": "Cyclin-dependent kinase 3 (Homo sapiens) (UniProt Q00526)", "sequence (Q00526 whole entry, looked up, the tested form may be a part)": "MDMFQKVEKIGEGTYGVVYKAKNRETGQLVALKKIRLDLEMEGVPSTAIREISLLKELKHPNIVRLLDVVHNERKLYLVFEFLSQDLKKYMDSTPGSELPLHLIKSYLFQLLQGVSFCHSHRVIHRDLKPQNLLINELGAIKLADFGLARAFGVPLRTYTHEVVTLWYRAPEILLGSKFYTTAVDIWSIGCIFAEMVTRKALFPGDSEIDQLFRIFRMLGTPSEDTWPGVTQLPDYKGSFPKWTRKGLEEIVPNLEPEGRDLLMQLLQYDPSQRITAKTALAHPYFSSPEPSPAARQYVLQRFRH", "assay": "Binding affinity to wild-type human full length CDK3 (M1 to H305 residues) expressed in bacterial expression system assessed as residual binding level at 1 uM by Kinomescan method relative to control", "summary_of_the_method": "(§2)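 Active-site-directed KinomeScan competition binding panel covering 468 kinases, compound tested at 1 μM. Each readout is the kinase signal remaining with compound, expressed as a percentage of the DMSO control. […]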"}, "[4]": {"molecular_target": "Cyclin-dependent kinase 4/cyclin D1 (Homo sapiens) (UniProt P11802+P24385)", "assay": "Binding affinity to wild-type human full length CDK4/cyclinD1 (M1 to E303 residues) expressed in mammalian expression system assessed as residual binding level at 1 uM by Kinomescan method relative to control", "summary_of_the_method": "as §2"}, "[5]": {"molecular_target": "Focal adhesion kinase 1 (Homo sapiens) (UniProt Q05397)", "assay": "Binding affinity to wild-type human partial length FAK (D402 to R696 residues) expressed in bacterial expression system assessed as residual binding level at 1 uM by Kinomescan method relative to control"}, "[6]": {"molecular_target": "Beta-adrenergic receptor kinase 1 (Homo sapiens) (UniProt P25098)", "assay": "Binding affinity to wild-type human full length GRK2 (M1 to L689 residues) expressed in mammalian expression system assessed as residual binding level at 1 uM by Kinomescan method relative to control", "summary_of_the_method": "as §2"}, "[7]": {"molecular_target": "Interleukin-1 receptor-associated kinase 1 (Homo sapiens) (UniProt P51617)", "assay": "Binding affinity to wild-type human partial length IRAK1 (R194 to S712 residues) expressed in mammalian expression system assessed as residual binding level at 1 uM by Kinomescan method relative to control"}, "[8]": {"molecular_target": "Leucine-rich repeat serine/threonine-protein kinase 2 (Homo sapiens) (UniProt Q5S007)", "assay": "Binding affinity to wild-type human partial length LRRK2 (H970 to E2527 residues) expressed in mammalian expression system assessed as residual binding level at 1 uM by Kinomescan method relative to control"}, "[9]": {"molecular_target": "Mitogen-activated protein kinase kinase kinase 1 (Homo sapiens) (UniProt Q13233)", "assay": "Binding affinity to wild-type human partial length MAP3K1 (L1202 to W1512 residues) expressed in mammalian expression system assessed as residual binding level at 1 uM by Kinomescan method relative to control", "summary_of_the_method": "(§3)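 Active-site-directed competition binding panel of 468 kinases (KinomeScan), compound at 1 μM. The read-out is kinase remaining bound, given as a percentage of the DMSO control. […]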"}, "[10]": {"molecular_target": "Tyrosine-protein kinase Mer (Homo sapiens) (UniProt Q12866)", "assay": "Binding affinity to wild-type human partial length MERTK (R557 to L884 residues) expressed in bacterial expression system assessed as residual binding level at 1 uM by Kinomescan method relative to control"}, "[11]": {"molecular_target": "Misshapen-like kinase 1 (Homo sapiens) (UniProt Q8N4C8)", "sequence (Q8N4C8 whole entry, looked up, the tested form may be a part)": "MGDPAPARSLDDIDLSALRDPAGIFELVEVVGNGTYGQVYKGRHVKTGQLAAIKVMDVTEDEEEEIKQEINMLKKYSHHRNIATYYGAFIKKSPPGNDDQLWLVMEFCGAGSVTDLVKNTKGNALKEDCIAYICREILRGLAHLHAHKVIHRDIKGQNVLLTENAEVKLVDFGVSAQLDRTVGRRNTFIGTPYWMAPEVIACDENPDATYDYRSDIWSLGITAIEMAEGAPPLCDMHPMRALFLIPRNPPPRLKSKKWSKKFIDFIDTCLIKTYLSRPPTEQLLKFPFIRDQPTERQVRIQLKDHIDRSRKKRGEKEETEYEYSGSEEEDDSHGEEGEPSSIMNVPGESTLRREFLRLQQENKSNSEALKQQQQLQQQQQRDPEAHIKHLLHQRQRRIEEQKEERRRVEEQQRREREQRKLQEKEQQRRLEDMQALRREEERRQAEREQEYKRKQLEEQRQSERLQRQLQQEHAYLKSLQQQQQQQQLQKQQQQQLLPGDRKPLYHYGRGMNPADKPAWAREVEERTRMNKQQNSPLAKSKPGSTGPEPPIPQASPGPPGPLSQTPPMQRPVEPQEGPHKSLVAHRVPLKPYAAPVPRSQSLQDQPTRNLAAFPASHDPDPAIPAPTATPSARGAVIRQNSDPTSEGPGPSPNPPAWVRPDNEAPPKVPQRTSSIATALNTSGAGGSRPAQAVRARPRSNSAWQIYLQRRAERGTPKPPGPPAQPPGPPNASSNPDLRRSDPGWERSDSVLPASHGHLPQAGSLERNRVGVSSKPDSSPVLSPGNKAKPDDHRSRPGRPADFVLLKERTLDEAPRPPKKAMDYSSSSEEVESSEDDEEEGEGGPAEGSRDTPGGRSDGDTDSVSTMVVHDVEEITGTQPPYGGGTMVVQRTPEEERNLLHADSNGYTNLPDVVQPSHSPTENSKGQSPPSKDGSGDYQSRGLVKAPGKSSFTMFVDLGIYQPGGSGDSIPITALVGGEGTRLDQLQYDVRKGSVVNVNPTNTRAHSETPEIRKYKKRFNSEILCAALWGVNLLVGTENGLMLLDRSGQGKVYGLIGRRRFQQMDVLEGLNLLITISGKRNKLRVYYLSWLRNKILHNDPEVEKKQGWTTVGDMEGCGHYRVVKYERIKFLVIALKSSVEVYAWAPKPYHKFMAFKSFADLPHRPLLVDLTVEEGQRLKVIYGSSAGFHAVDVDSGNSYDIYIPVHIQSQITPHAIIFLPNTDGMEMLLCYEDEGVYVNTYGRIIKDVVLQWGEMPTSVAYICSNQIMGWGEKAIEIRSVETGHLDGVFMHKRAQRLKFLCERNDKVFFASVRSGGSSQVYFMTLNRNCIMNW", "assay": "Binding affinity to wild-type human partial length MINK (M1 to K312 residues) expressed in mammalian expression system assessed as residual binding level at 1 uM by Kinomescan method relative to control", "summary_of_the_method": "as §3"}, "[12]": {"molecular_target": "MAP kinase-interacting serine/threonine-protein kinase 1 (Homo sapiens) (UniProt Q9BUB5)", "assay": "Binding affinity to wild-type human full length MKNK1 (M1 to L424 residues) expressed in mammalian expression system assessed as residual binding level at 1 uM by Kinomescan method relative to control", "summary_of_the_method": "(§4)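 Active-site-directed competition binding panel (KinomeScan) covering 468 kinases. Test agent was screened at 1 μM. The read-out is the remaining kinase signal expressed relative to a DMSO control. Scores above 35%, taken as weak binding, were not reported.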"}, "[13]": {"molecular_target": "Serine/threonine-protein kinase 26 (Homo sapiens) (UniProt Q9P289)", "assay": "Binding affinity to wild-type human full length MST4 (M1 to P416 residues) expressed in mammalian expression system assessed as residual binding level at 1 uM by Kinomescan method relative to control", "summary_of_the_method": "as §4"}, "[14]": {"molecular_target": "Serine/threonine-protein kinase PAK 3 (Homo sapiens) (UniProt O75914)", "sequence (O75914 whole entry, looked up, the tested form may be a part)": "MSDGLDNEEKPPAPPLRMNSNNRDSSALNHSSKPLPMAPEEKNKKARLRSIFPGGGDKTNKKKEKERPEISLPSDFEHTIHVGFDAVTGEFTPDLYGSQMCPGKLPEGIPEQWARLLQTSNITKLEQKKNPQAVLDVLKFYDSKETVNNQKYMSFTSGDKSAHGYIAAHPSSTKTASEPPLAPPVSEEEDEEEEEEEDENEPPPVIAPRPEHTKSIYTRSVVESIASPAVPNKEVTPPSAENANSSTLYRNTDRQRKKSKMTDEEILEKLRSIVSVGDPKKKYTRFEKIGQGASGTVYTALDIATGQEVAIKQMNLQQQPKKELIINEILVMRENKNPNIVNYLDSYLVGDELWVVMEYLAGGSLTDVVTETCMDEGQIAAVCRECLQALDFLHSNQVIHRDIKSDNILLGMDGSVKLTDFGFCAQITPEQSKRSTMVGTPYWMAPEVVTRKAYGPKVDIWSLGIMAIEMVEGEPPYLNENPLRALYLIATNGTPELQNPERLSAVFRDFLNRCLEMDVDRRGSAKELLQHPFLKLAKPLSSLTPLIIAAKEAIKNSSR", "assay": "Binding affinity to wild-type human full length PAK3 (M1 to R544 residues) expressed in bacterial expression system assessed as residual binding level at 1 uM by Kinomescan method relative to control", "summary_of_the_method": "as §1"}, "[15]": {"molecular_target": "Platelet-derived growth factor receptor beta (Homo sapiens) (UniProt P09619)", "assay": "Binding affinity to wild-type human partial length PDGFRB (V582 to Y1009 residues) expressed in bacterial expression system assessed as residual binding level at 1 uM by Kinomescan method relative to control", "summary_of_the_method": "as §3"}, "[16]": {"molecular_target": "Cyclin-dependent kinase 15 (Homo sapiens) (UniProt Q96Q40)", "sequence (Q96Q40 whole entry, the tested form may be a part)": "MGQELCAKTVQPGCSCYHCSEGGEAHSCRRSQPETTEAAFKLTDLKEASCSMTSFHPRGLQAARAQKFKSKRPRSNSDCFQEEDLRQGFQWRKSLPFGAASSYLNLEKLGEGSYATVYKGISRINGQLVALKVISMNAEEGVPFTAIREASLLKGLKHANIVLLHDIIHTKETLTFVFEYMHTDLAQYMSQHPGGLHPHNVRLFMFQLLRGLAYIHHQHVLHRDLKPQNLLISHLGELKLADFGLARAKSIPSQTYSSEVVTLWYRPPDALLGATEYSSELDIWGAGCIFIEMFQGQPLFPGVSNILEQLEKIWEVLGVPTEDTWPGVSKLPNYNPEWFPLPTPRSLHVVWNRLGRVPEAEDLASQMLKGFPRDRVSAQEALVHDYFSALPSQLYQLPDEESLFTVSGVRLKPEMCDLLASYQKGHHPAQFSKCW", "assay": "Binding affinity to wild-type human full length PFTAIRE2 (M1 to W384 residues) expressed in bacterial expression system assessed as residual binding level at 1 uM by Kinomescan method relative to control", "summary_of_the_method": "as §4"}, "[17]": {"molecular_target": "Serine/threonine-protein kinase SBK1 (Homo sapiens) (UniProt Q52WX2)", "sequence (Q52WX2 whole entry, the tested form may be a part)": "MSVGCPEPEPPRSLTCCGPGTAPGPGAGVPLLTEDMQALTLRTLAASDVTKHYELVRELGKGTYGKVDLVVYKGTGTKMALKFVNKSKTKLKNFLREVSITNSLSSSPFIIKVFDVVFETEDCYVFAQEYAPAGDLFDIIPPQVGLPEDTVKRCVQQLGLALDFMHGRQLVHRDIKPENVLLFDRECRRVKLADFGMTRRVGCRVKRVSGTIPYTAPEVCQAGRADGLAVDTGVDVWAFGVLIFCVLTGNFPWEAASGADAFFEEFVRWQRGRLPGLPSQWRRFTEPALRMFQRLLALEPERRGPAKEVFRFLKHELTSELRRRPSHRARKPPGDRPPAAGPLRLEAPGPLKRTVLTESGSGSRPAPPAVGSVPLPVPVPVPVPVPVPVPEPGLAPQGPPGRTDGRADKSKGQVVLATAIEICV", "assay": "Binding affinity to wild-type human partial length SBK1 (P23 to P348 residues) expressed in mammalian expression system assessed as residual binding level at 1 uM by Kinomescan method relative to control"}, "[18]": {"molecular_target": "Tyrosine-protein kinase Tec (Homo sapiens) (UniProt P42680)", "assay": "Binding affinity to wild-type human partial length TEC (L341 to D620 residues) expressed in bacterial expression system assessed as residual binding level at 1 uM by Kinomescan method relative to control"}, "[19]": {"molecular_target": "Activated CDC42 kinase 1 (Homo sapiens) (UniProt Q07912)", "assay": "Binding affinity to wild-type human partial length TNK2 (S159 to D474 residues) expressed in bacterial expression system assessed as residual binding level at 1 uM by Kinomescan method relative to control", "summary_of_the_method": "(§5)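 Active site-directed competition binding panel (KinomeScan, 468 kinases). Test compound at 1 μM. Read-out is kinase binding remaining versus DMSO control, expressed as percent of control. Scores above 35% are treated as weak binding.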"}, "[20]": {"molecular_target": "Wee1-like protein kinase (Homo sapiens) (UniProt P30291)", "assay": "Binding affinity to wild-type human partial length WEE1 (M291 to K575 residues) expressed in bacterial expression system assessed as residual binding level at 1 uM by Kinomescan method relative to control"}, "[21]": {"molecular_target": "Serine/threonine-protein kinase WNK4 (Homo sapiens) (UniProt Q96J92)", "sequence (Q96J92 whole entry, the tested form may be a part)": "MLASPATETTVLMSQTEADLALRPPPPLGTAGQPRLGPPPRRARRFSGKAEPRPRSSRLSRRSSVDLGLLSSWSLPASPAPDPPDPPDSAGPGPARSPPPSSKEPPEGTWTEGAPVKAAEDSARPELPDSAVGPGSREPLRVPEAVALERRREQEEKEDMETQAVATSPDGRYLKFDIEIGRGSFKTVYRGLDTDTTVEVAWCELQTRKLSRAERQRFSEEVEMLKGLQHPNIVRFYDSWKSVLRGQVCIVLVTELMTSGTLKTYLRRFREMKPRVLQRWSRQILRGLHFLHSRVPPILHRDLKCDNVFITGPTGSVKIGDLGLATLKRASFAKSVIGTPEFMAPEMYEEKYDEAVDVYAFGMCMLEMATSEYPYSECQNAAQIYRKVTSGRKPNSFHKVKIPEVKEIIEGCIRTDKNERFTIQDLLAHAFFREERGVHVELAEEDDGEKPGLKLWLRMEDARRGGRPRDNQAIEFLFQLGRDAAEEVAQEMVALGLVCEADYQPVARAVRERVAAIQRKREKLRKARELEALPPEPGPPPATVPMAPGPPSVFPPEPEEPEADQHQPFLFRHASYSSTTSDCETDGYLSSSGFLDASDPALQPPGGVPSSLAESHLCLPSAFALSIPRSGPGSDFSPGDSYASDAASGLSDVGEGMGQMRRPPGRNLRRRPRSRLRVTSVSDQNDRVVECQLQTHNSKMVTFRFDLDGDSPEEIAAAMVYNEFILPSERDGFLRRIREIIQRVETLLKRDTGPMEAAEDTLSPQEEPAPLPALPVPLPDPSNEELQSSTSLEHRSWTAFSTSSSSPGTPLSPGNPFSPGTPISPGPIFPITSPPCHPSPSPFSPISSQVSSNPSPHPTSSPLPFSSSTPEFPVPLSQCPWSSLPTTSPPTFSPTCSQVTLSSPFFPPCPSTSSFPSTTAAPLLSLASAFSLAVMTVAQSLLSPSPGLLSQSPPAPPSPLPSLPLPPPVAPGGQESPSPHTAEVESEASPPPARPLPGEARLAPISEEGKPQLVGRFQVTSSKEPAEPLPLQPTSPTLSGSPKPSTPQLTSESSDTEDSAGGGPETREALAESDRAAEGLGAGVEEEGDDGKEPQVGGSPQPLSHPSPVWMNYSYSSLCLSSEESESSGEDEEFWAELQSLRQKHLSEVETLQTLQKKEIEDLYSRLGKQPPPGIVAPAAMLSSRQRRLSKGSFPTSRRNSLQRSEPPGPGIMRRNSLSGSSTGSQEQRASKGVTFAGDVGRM", "assay": "Binding affinity to wild-type human partial length WNK4 (A31 to D461 residues) expressed in mammalian expression system assessed as residual binding level at 1 uM by Kinomescan method relative to control", "summary_of_the_method": "as §5"}}, "data": [{"smiles": "C=CC(=O)Nc1ccccc1Nc1nc(Nc2ccc(N3CCN(C)CC3)cc2)ncc1C(=O)Nc1c(C)cccc1Cl", "values": [{"measurement": "Activity", "setting": "[1]", "result": 64, "unit": "%"}, {"measurement": "Activity", "setting": "[2]", "result": 48, "unit": "%"}, {"measurement": "Activity", "setting": "[3]", "result": 100, "unit": "%"}, {"measurement": "Activity", "setting": "[4]", "result": 100, "unit": "%"}, {"measurement": "Activity", "setting": "[5]", "result": 100, "unit": "%"}, {"measurement": "Activity", "setting": "[6]", "result": 85, "unit": "%"}, {"measurement": "Activity", "setting": "[7]", "result": 100, "unit": "%"}, {"measurement": "Activity", "setting": "[8]", "result": 100, "unit": "%"}, {"measurement": "Activity", "setting": "[9]", "result": 99, "unit": "%"}, {"measurement": "Activity", "setting": "[10]", "result": 95, "unit": "%"}, {"measurement": "Activity", "setting": "[11]", "result": 81, "unit": "%"}, {"measurement": "Activity", "setting": "[12]", "result": 92, "unit": "%"}, {"measurement": "Activity", "setting": "[13]", "result": 85, "unit": "%"}, {"measurement": "Activity", "setting": "[14]", "result": 76, "unit": "%"}, {"measurement": "Activity", "setting": "[15]", "result": 29, "unit": "%"}, {"measurement": "Activity", "setting": "[16]", "result": 100, "unit": "%"}, {"measurement": "Activity", "setting": "[17]", "result": 100, "unit": "%"}, {"measurement": "Activity", "setting": "[18]", "result": 95, "unit": "%"}, {"measurement": "Activity", "setting": "[19]", "result": 81, "unit": "%"}, {"measurement": "Activity", "setting": "[20]", "result": 100, "unit": "%"}, {"measurement": "Activity", "setting": "[21]", "result": 97, "unit": "%"}]}]}
